# Laboratory results: ChEMBL document CHEMBL1133510, “Synthesis and evaluation of novel steroidal oxime inhibitors of P450 17 (17 alpha-hydroxylase/C17-20-lyase) and 5 alpha-reductase types 1 and 2” (J Med Chem, 2000)
# pIC50: −log10 of the molar value. Where “and” joins values, the source holds several entries; their conditions need not be identical. Equal entries are not always repeated.
# Assays:
# [1] = target: T1, 3-oxo-5-alpha-steroid 4-dehydrogenase 1 (Homo sapiens, UniProt P18405); experiment: Evaluated for the inhibitory activity against human steroid 5-alpha-reductase type I in human DU-145 cell assay at 5 nM of androstenedione; format: cell-based
# T1 sequence (P18405 whole entry): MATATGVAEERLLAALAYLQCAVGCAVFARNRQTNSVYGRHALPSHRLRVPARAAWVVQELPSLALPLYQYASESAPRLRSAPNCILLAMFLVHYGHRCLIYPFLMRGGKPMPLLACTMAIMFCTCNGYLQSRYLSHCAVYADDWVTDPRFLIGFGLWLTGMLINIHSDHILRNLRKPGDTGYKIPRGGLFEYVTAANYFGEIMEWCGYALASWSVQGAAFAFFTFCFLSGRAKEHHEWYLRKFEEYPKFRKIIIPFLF
# Procedure, shortened: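 Whole human DU-145 cells as source of type 1 enzyme, incubated with radiolabeled androstenedione at 5 nM; HPLC separation of product. IC50 = inhibitor concentration giving 50% inhibition; mean of at least two experiments.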
# [2] = target: T2, Steroid 17-alpha-hydroxylase/17,20 lyase (Rattus norvegicus, UniProt P11715); experiment: Evaluated for the inhibitory activity towards Cytochrome P450 17 rat enzyme using testicular microsome at 25 uM of substrate (progesterone); set-up: species or system Testis
# T2 sequence (P11715 whole entry): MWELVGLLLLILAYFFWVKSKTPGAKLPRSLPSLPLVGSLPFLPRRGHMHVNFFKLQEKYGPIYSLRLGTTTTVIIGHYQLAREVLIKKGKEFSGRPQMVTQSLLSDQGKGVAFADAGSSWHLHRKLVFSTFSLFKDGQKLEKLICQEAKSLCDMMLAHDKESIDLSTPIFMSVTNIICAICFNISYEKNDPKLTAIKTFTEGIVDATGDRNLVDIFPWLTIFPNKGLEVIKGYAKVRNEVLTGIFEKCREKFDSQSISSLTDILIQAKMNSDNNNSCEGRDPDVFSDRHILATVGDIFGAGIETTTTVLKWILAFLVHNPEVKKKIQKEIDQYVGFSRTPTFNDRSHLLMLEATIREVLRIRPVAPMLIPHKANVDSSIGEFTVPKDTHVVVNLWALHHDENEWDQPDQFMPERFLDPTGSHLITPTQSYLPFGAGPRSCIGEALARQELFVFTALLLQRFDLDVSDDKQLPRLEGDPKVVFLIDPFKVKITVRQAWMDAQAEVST
# Procedure, shortened: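 Testicular microsomes (human for human enzyme, rat for rat enzyme) incubated with progesterone substrate at 25 µM; product measured by RP-HPLC with UV detection. IC50 = concentration giving 50% inhibition, mean of at least two experiments.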
# [3] = target: T3, 3-oxo-5-alpha-steroid 4-dehydrogenase 2 (Homo sapiens, UniProt P31213); experiment: Inhibition of Human steroid 5-alpha-reductase type II expressed in HEK293 cells; format: cell-based
# T3 sequence (P31213 whole entry): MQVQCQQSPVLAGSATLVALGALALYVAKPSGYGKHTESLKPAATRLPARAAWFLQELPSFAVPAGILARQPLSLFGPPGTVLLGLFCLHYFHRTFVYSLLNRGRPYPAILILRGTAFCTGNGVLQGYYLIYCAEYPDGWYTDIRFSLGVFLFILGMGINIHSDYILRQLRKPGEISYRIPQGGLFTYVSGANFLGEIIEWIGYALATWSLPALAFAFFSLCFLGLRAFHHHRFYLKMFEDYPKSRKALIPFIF
# Procedure, shortened: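 Stably transfected HEK293 clones expressing full-length human type 1 or type 2 cDNA; 300 000 cells per well attached overnight at 37 °C. Fresh DMEM/10% FCS with 5 nM [3H]androstenedione and inhibitor added, final DMSO 1%. Incubated 30 min (type 1) or 13 min (type 2); supernatant ether-extracted and analysed by HPLC. Mean of at least three experiments.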
# [4] = target: T1, 3-oxo-5-alpha-steroid 4-dehydrogenase 1; experiment: Inhibition of Human steroid 5-alpha-reductase type I expressed in HEK293 cells; format: cell-based
# Procedure, shortened: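 Human 5α-reductase type 1 cDNA (plasmid pRcCMV-I) stably transfected into HEK293 cells, clones chosen under G418. 300 000 cells/well attached overnight at 37 °C, then fresh DMEM/10% FCS containing 5 nM [3H]androstenedione plus inhibitor (1% DMSO) for 30 min. Supernatant extracted with ether, product measured by HPLC. IC50 taken as mean of at least three experiments.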
# [5] = target: T3, 3-oxo-5-alpha-steroid 4-dehydrogenase 2; experiment: Evaluated for the inhibitory activity against human steroid 5-alpha-reductase type 2 from human BPH tissue at 210 nM of testosterone
# Procedure, shortened: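 Enzyme from prostate homogenate of BPH patients, assayed at pH 5.5 with radiolabeled testosterone at 210 nM; product separated by HPLC. IC50 taken as inhibitor concentration giving 50% inhibition; mean of at least two experiments.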
# [6] = target: T4, Steroid 17-alpha-hydroxylase/17,20 lyase (Homo sapiens, UniProt P05093); experiment: Evaluated for the inhibitory activity towards Cytochrome P450 17 human enzyme using testicular microsome at 25 uM of substrate (progesterone); set-up: species or system Testis
# T4 sequence (P05093 whole entry): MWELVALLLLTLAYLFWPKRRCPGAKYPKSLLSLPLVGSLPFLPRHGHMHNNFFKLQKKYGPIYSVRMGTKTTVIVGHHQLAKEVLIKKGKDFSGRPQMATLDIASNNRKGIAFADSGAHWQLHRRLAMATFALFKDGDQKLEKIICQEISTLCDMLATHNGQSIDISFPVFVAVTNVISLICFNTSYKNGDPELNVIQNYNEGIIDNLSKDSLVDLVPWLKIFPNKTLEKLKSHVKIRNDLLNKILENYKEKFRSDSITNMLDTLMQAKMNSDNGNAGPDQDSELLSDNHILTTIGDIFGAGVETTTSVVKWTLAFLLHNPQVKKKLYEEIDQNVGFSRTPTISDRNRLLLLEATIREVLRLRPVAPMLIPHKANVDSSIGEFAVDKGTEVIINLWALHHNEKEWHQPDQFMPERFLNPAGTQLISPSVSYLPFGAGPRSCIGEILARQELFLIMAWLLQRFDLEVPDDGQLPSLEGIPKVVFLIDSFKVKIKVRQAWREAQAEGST
# [7] = target: T2, Steroid 17-alpha-hydroxylase/17,20 lyase; experiment: Inhibition of Cytochrome P450 17 from rat testicular microsome at 25 uM progesterone; No inhibition
# [8] = target: T4, Steroid 17-alpha-hydroxylase/17,20 lyase; experiment: Inhibition of Human P450 17 and NADPH-P450 reductase co-expressed in Escherichia coli with 25 uM progesterone
# [9] = target: T5, Thromboxane-A synthase (Homo sapiens) (UniProt P24557); experiment: Inhibition of thromboxane synthase P450 TXA2 at 50 uM
# T5 sequence (whole entry): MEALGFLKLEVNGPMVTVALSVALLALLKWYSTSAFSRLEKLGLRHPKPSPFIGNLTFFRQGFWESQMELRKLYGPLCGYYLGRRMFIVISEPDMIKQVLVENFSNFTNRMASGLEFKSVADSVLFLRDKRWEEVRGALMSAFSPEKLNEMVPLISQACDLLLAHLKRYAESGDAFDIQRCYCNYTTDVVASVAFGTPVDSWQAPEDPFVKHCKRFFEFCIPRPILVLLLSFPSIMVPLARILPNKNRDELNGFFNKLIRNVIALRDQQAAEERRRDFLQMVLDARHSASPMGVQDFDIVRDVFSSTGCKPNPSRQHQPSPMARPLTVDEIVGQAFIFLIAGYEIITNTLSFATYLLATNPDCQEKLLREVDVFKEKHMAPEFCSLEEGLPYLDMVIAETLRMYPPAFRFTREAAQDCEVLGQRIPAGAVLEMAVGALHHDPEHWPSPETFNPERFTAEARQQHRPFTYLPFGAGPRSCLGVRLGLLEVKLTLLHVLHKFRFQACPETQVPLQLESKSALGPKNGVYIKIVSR
# Procedure, shortened: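 Thromboxane synthase activity measured in citrated human whole blood; inhibitor tested at 50 µM.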
# [10] = target: T5, Thromboxane-A synthase (Homo sapiens); details: 50 uM
# [11] = target: T2, Steroid 17-alpha-hydroxylase/17,20 lyase; experiment: Inhibition of Cytochrome P450 17 from rat testicular microsome at 125 uM progesterone; No inhibition
# [12] = target: T4, Steroid 17-alpha-hydroxylase/17,20 lyase; experiment: Inhibition of Cytochrome P450 17 of human testicular microsomes at 25 uM progesterone
# Procedure, shortened: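 Enzyme source was human testicular microsomes, with progesterone substrate at 25 µM and product determined by RP-HPLC with UV detection. IC50 is the inhibitor concentration giving 50% inhibition, reported as the mean of at least two experiments.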
# [13] = target: T4, Steroid 17-alpha-hydroxylase/17,20 lyase; experiment: Inhibition of Cytochrome P450 17 of human testicular microsome at 25 uM progesterone; No inhibition
Structure (SMILES),pIC50 [1],pIC50 [2],pIC50 [3],pIC50 [4],pIC50 [5],pIC50 [6],other results
CC12CCC(=O)C=C1CCC1C2CCC2(C)C(C/C=N/O)CCC12 (stereo unspecified),5.71,6.52,6.05,5.61,6.52,,
C/C(=N/O)[C@H]1CCC2C3CCC4=CC(=O)CCC4(C)C3CCC21C (stereo partly specified),5.79,< 3.90,,5.75,6.24 and 5.93,< 5.60,
C/C(=N/O)[C@H]1CCC2C3CC(=O)C4=CC(=O)CCC4(C)C3CCC21C (stereo partly specified),< 5.00,,,,5.49,< 5.60,IC50 [7]: Not Active
C[C@]12CC[C@H](O)CC1=CC[C@H]1C3CC/C(=C/C=N\O)[C@@]3(C)CC[C@@H]12 (stereo partly specified),,6.28,,,,7.11,pIC50 [8]: 6.64; inhibition [9]: 35%
O=C(O)c1ccc(OCCn2ccnc2)cc1,,,,,,,IC50 [10]: 1100 nM
C/C(CC1CCC2C3CC=C4CC(O)CCC4(C)C3CCC12C)=N\O (stereo unspecified),,5.01,,,,5.93,
C/C(=N/O)C1=CCC2C3CCC4=CC(=O)CCC4(C)C3CCC12C (stereo unspecified),< 5.00,< 3.90,,,< 5.00,7.00,
C/C(=N/O)[C@H]1CC[C@H]2[C@@H]3CC=C4C[C@@H](O)CC[C@]4(C)[C@H]3CC[C@]12C,,,,,,,IC50 [11]: Not Active; pIC50 [12]: 5.78
CC(C)(C)NC(=O)[C@H]1CC[C@H]2[C@@H]3CC[C@H]4NC(=O)C=C[C@]4(C)[C@H]3CC[C@]12C [FINASTERIDE],7.40,,7.22,6.27,,,
C/C(CC1CCC2C3CC(=O)C4=CC(=O)CCC4(C)C3CCC12C)=N\O (stereo unspecified),6.05,,6.07,5.54,6.37,,IC50 [13]: Not Active; IC50 [7]: Not Active
